Broadly, the Ki is a measure of affinity in units of concentration, obtained from inhibition or displacement.

The results in this text go back to article PMC3702663 (Journal of chemical information and modeling, 2013).

Assay [1] addresses T1, MOP receptor (Homo sapiens, UniProt P35372). Description: BRET-based G protein. In kind it is cell-based.
For assay [2], the target named is T2, hKOP receptor (Homo sapiens, UniProt P41145). It is filed as binding.
The target in assay [3] is T2, hKOP receptor. In words: BRET-based arrestin3 recruitment assay, hKOP-RLuc8 with arrestin3-mVenus. In kind it is cell-based. As to conditions: Potency for arrestin3 recruitment at hKOP receptor, 5 min after ligand. In outline:
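HEK293T cells transfected with polyethylenimine (1:3) using 0.2 µg hKOP receptor with C-terminal RLuc8, 15 µg human arrestin3-mVenus and 4.8 µg empty vector (20 µg total), grown in DMEM/10% FBS. Assayed 48 h post-transfection: cells resuspended in PBS, ~200,000/well, 5 µM coelenterazine H, then ligand 5 min later.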
A general note: Bioluminescence resonance energy transfer reports proximity on the nanometre scale.

For assay [4], the target named is T1, MOP receptor. Description: Competitive inhibition of 3H-diprenorphine binding at the MOP receptor. The settings on record: 3H-diprenorphine 0.3 nM.
The target of assay [5] is T3, DOP receptor (Homo sapiens, UniProt P41143). In words: Competitive inhibition of 3H-diprenorphine binding at the DOP receptor. As to conditions: 3H-diprenorphine 0.3 nM.
In assay [6] the target is T3, DOP receptor. In words: BRET-based G protein. In kind it is cell-based.
Assay [7] has as its target T2, hKOP receptor. In words: BRET-based G protein. In kind it is cell-based. As to conditions: relative to EKC.

The structures appear in SMILES notation. Read-outs that look alike come from different tables or passages of the source.

As to `O=C(CN1CCCC1C(=O)Nc1nccs1)Nc1cccc(F)c1` (centres unmarked) [MCKK-17S, 1-(2-(3-fluorophenylamino)-2-oxoethyl)-N-(thiazol-2-yl)pyrrolidine-2-carboxamide], the “Agonistic activity at the MOP receptor, in words” value on MOP receptor [1] is given as “Neither the racemic nor the MCKK-17 stereoisomers displayed significant activity”. In addition, the Ki is 120 µM at hKOP receptor [2]; > 10000 µM on MOP receptor [4] (Ki MOP, means ± S.E.M. (n=3)); > 10000 µM on DOP receptor [5] (Ki DOP, means ± S.E.M. (n=3)). In addition, the EC50 on hKOP receptor [3] was 120 ± 47 µM; on DOP receptor [6] (read-out: Potency for G protein activation at the DOP receptor, BRET), > 1000 µM. Further, the “Agonistic activity at the DOP receptor, in words” value on DOP receptor [6] (BRET) is “did not significantly activate the DOP receptor”. For the same compound, the “Agonistic activity (GαoB activation) at hKOP receptor, in words” value at hKOP receptor [7] is on record as “full agonism relative to EKC”.
With `O=C(CN1CCCC1C(=O)Nc1nccs1)Nc1cccc(F)c1` (centres unmarked) [MCKK-17R, 1-(2-(3-fluorophenylamino)-2-oxoethyl)-N-(thiazol-2-yl)pyrrolidine-2-carboxamide], the “Agonistic activity at the MOP receptor, in words” value at MOP receptor [1] is listed as “Neither the racemic nor the MCKK-17 stereoisomers displayed significant activity”. Besides, the EC50 at hKOP receptor [3] and at DOP receptor [6] was > 1000 µM throughout. The Ki was determined as 510 µM on MOP receptor [4] (Ki MOP, means ± S.E.M. (n=3)) and 290 µM on DOP receptor [5] (Ki DOP, means ± S.E.M. (n=3)). The “Agonistic activity at the DOP receptor, in words” value at DOP receptor [6] (BRET) is listed as “most active enantiomer at the DOP receptor”.
On to `O=C(CN1CCCC1C(=O)Nc1nccs1)Nc1cccc(F)c1` (racemic) [MCKK-17, 1-(2-(3-fluorophenylamino)-2-oxoethyl)-N-(thiazol-2-yl)pyrrolidine-2-carboxamide], for which the “Agonistic activity at the MOP receptor, in words” value at MOP receptor [1] is “Neither the racemic nor the MCKK-17 stereoisomers displayed significant activity”. Further, on hKOP receptor [2] (100 µM compound, 3H-diprenorphine 0.3 nM), the “Inhibition of 3H-diprenorphine binding (primary testing)” value is listed as “partially but significantly inhibited”. The EC50 at hKOP receptor [3] was 160 ± 38 µM; at DOP receptor [6], > 1000 µM.
With `CC[C@]12CCN(CC3CC3)[C@H](C(=O)c3ccc(O)cc31)[C@@H]2C` [EKC, ethylketocyclazocine, reference compound], the Ki at MOP receptor [4] (Ki at the MOP receptor, reference ligand) worked out at 0.17 ± 0.1 µM; on DOP receptor [5] (Ki at the DOP receptor, reference ligand), 0.25 ± 0.031 µM.
